Test results taken from ChEMBL document CHEMBL1127332, “Pyrido[2,3-d]pyrimidine angiotensin II antagonists” (J Med Chem, 1994).

Legend:
[1] = target: T1, Angiotensin II receptor (AT-1) type-1 (Rattus norvegicus, UniProt P29089+P25095); assay: In vitro inhibition of specific binding of [125 I] A II to rat liver membrane.
T1 sequence (P29089 whole entry): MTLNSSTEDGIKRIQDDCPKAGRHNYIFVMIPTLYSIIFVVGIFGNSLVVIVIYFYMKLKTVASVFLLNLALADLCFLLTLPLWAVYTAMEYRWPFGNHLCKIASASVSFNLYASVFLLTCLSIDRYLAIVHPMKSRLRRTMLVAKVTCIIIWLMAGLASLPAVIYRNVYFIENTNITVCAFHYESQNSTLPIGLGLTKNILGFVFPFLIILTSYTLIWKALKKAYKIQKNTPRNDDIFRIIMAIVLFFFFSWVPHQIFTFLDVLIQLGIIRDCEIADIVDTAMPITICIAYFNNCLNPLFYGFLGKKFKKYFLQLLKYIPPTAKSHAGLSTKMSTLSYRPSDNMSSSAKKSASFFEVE
T1 sequence (P25095 whole entry): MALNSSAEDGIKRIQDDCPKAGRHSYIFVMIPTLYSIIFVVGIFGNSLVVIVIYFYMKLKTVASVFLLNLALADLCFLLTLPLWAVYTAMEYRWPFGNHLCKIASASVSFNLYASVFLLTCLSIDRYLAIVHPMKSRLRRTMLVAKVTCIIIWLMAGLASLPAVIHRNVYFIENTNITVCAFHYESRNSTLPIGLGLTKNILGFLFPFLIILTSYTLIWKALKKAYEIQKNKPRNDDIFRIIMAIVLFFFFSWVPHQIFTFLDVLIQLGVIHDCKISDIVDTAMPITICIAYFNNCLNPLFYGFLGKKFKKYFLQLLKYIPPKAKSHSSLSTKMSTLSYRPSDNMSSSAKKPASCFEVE
How it was run: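 Rat liver membrane preparation (AT1 sites), diluted in kit buffer. Nonspecific binding defined with 10⁻⁴ M A II, standard curve 10⁻¹⁰–10⁻⁷ M. Reaction stopped with saline and glass-fiber filtration, then gamma counting.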

Rattus norvegicus = assay: Maximum percent change in A II supported mean arterial pressure 60 minutes following 3 mg/kg i.d. administration.; format: functional; settings: Artery, intraduodenal, in the assay text read “at the time of maximum effect following” for “60 minutes following”, read-out: Inhibition
How it was run: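 Anesthetized rats, ganglion blocked with mecamylamine 3 mg/kg iv, under A II infusion until pressure stabilized. Agent suspended in methyl cellulose and given 3 mg/kg through a duodenal cannula (1 mL/kg). MAP followed for 240 min. Fall expressed as percent of the A II-supported pressure. Maximum change and its time recorded, n = 3. Adjusted AUC between control and treated MAP/time curves.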

[2] = Partition coefficient (logP); format: physicochemical; settings: octanol/water
[3] = Partition coefficient (logD) (octanol/0.01 N K2HPO4); format: physicochemical
How it was run: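 Distribution coefficient measured between octanol and pH 7.4 phosphate buffer.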

CCc1nc(C)c2c(n1)N(Cc1ccc(-c3ccccc3-c3nn[nH]n3)cc1)C(=O)CC2
IC50 [1]: 1.3 nM
maximum percent change in A II-supported mean arterial pressure at 3 mg/kg (Rattus norvegicus): -76%

Cc1nc(C)c2c(n1)N(Cc1ccc(-c3ccccc3C(=O)[O-])cc1)C(=O)CC2.[K+]
IC50 [1]: 85 nM
maximum percent change in A II-supported mean arterial pressure at 3 mg/kg (Rattus norvegicus): -36%

CCCc1nc(C)nc2c1CCC(=O)N2Cc1ccc(-c2ccccc2-c2nn[nH]n2)cc1
IC50 [1]: 1.8 nM
logP [2]: 4.45
maximum percent change in A II-supported mean arterial pressure at 3 mg/kg (Rattus norvegicus): -86%

CCc1nc(C)nc2c1CCC(=O)N2Cc1ccc(-c2ccccc2-c2nn[nH]n2)cc1
IC50 [1]: 2.3 nM
logP [2]: 3.92
maximum percent change in A II-supported mean arterial pressure at 3 mg/kg (Rattus norvegicus): -104%

Cc1nc(C)c2c(n1)N(Cc1ccc(-c3ccccc3-c3nn[nH]n3)cc1)CCC2
IC50 [1]: 170 nM
maximum percent change in A II-supported mean arterial pressure at 3 mg/kg (Rattus norvegicus): -20%

CCCc1nc(C)c2c(n1)N(Cc1ccc(-c3ccccc3-c3nn[nH]n3)cc1)C(=O)CC2
IC50 [1]: 1.35 nM
maximum percent change in A II-supported mean arterial pressure at 3 mg/kg (Rattus norvegicus): -58%

Cc1nc(C(C)C)c2c(n1)N(Cc1ccc(-c3ccccc3-c3nn[nH]n3)cc1)C(=O)CC2
IC50 [1]: 13 nM
logP [2]: 4.32
logD [3]: 1.41
maximum percent change in A II-supported mean arterial pressure at 3 mg/kg (Rattus norvegicus): -44%

Cc1nc(CO)nc2c1CCC(=O)N2Cc1ccc(-c2ccccc2-c2nn[nH]n2)cc1
IC50 [1]: 285 nM
maximum percent change in A II-supported mean arterial pressure at 3 mg/kg (Rattus norvegicus): -30%

Cc1nc(C)c2c(n1)N(Cc1ccc(-c3ccccc3-c3nn[nH]n3)nc1)C(=O)CC2
IC50 [1]: 24.3 nM
maximum percent change in A II-supported mean arterial pressure at 3 mg/kg (Rattus norvegicus): -16%

Cc1nc(C)c2c(n1)N(Cc1ccc(-c3ccccc3-c3nn[nH]n3)cc1)C(=O)C(C)C2 (stereo not drawn)
IC50 [1]: 3.2 nM
logP [2]: 3.91
maximum percent change in A II-supported mean arterial pressure at 3 mg/kg (Rattus norvegicus): -63%

Cc1nc2c(c(C(F)(F)F)n1)CCC(=O)N2Cc1ccc(-c2ccccc2-c2nn[nH]n2)cc1
IC50 [1]: 24.6 nM
maximum percent change in A II-supported mean arterial pressure at 3 mg/kg (Rattus norvegicus): -68%

Cc1nc(C(C)C)nc2c1CCC(=O)N2Cc1ccc(-c2ccccc2-c2nn[nH]n2)cc1
IC50 [1]: 2.2 nM
maximum percent change in A II-supported mean arterial pressure at 3 mg/kg (Rattus norvegicus): -40%

Cc1nc2c(c(C(F)(F)F)n1)CCC(=O)N2Cc1ccc(-c2ccccc2-c2nn[nH]n2)nc1
IC50 [1]: 94.9 nM
maximum percent change in A II-supported mean arterial pressure at 3 mg/kg (Rattus norvegicus): -41%

Cc1nc(C=O)c2c(n1)N(Cc1ccc(-c3ccccc3-c3nn[nH]n3)cc1)C(=O)CC2
IC50 [1]: 50.7 nM

Cc1nc(C)c2c(n1)N(Cc1ccc(-c3ccccc3-c3nn[nH]n3)cn1)C(=O)CC2
IC50 [1]: 49.4 nM
maximum percent change in A II-supported mean arterial pressure at 3 mg/kg (Rattus norvegicus): -34%

Cc1nc(C)c2c(n1)N(Cc1ccc(-c3ccccc3-c3nn[nH]n3)cc1)C(=O)C(C)(C)C2
IC50 [1]: 3 nM
logP [2]: 4.43
logD [3]: 1.21
maximum percent change in A II-supported mean arterial pressure at 3 mg/kg (Rattus norvegicus): -66%

CCCCc1nc(Cl)c(CO)n1Cc1ccc(-c2ccccc2-c2nnn[nH]2)cc1 [LOSARTAN]
maximum percent change in A II-supported mean arterial pressure at 3 mg/kg (Rattus norvegicus): -72%

Cc1nc(C)c2c(n1)N(Cc1ccc(-c3ccccc3-c3nnn[nH]3)cc1)C(=O)CC2 [TASOSARTAN]
IC50 [1]: 5.2 nM
logP [2]: 3.39
logD [3]: 0.49
maximum percent change in A II-supported mean arterial pressure at 3 mg/kg (Rattus norvegicus): -97%
